“Also recorded” adds a separate entry of the source. Like-named read-outs stand apart in the source and are kept apart here.
Legend:
[1] = Ketoconazole drug–drug interaction study: romidepsin plasma pharmacokinetics; assay type: in vivo, human (patients with advanced cancer)
[2] = Safety evaluation in the ketoconazole interaction study; assay type: in vivo, human (patients with advanced cancer)
[3] = test system: CYP1A1; conditions: at plasma concentrations that are effective; cited from earlier work
[4] = patients with CTCL or PTCL; cited from earlier work
[5] = test system: CYP2B6; conditions: at plasma concentrations that are effective; cited from earlier work
[6] = test system: CYP enzymes; conditions: at plasma concentrations that are effective; cited from earlier work
[7] = test system: CYP3A4; conditions: at plasma concentrations that are effective; cited from earlier work
[8] = test system: P‐glycoprotein (P‐gp); conditions: in vitro; cited from earlier work
[9] = test system: BCRP; conditions: in vitro; cited from earlier work
[10] = test system: hepatocytes; conditions: cited from earlier work
[11] = test system: α1‐acid‐glycoprotein; conditions: primarily to α1-acid-glycoprotein; cited from earlier work
[12] = Safety evaluation in the rifampin interaction study; assay type: in vivo, human (patients with advanced cancer); conditions: in two patients; romidepsin 14 mg/m^2 with rifampin 600 mg
Method in brief: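 Antiemetic prophylaxis; K or Mg supplemented below 3.8 or 0.85 mmol/L. Monitoring through closeout (days 15–20): AE type, severity and relatedness, examinations, vital signs, ECGs, concomitant medications, clinical labs. Summarised descriptively.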

[13] = cited from earlier work
[14] = Rifampin drug–drug interaction study: romidepsin plasma pharmacokinetics; assay type: in vivo, human (patients with advanced cancer)
[15] = test system: CYP3A; conditions: strong inhibitor of CYP3A; cited from earlier work
[16] = coadministration with ketoconazole vs alone
[17] = human, plasma, intravenous, 8 mg/m2
[18] = coadministration with rifampin 600 mg vs alone
[19] = human, plasma, intravenous, 14 mg/m2

## C/C=C1\NC(=O)[C@H]2CSSCC/C=C/[C@H](CC(=O)N[C@H](C(C)C)C(=O)N2)OC(=O)[C@H](C(C)C)NC1=O [Romidepsin]
[1]; coadministration with ketoconazole 400 mg vs alone
  Increase of mean romidepsin Cmax: ~10%
[1]; [16]
  Change of romidepsin clearance: decreased
  Change of romidepsin volume of distribution: decreased
[1]; [17]
  Tmax: 3.5 h
  Vd: 236 L
  clearance: 282 mL/min
  half-life: 9.7 h
[1]; human, plasma, iv, 8 mg/m^2
  AUC(0-inf): 915 ng·h/mL
  Cmax: 229 ng/mL
[1]; romidepsin + ketoconazole vs romidepsin alone, Hodges-Lehmann estimate
  Median Difference of Tmax: 0
[2]; romidepsin 8 mg/m^2 with ketoconazole 400 mg
  Deaths during the treatment period: No deaths
[3]
  Induction of CYP1A1: nor is it an inducer
[4]
  Effect of polymorphic variants of CYP3A on systemic exposure: did not affect
[5]
  Induction of CYP2B6: nor is it an inducer
[6]
  Inhibition of CYP enzymes: does not inhibit
[7]
  Induction of CYP3A4: nor is it an inducer
[8]
  Substrate of the efflux transporter P-glycoprotein (P-gp): substrate
[9]
  Substrate of BCRP: not a substrate
[10]
  Uptake into hepatocytes: actively taken up into the liver; also recorded: active process
[11]
  Protein binding: highly protein bound
[12]
  Treatment-emergent SAEs: 8
[13]; given on days 1, 8, and 15 of a 28-day cycle
  Maximal tolerated dose (MTD): 13.3 mg/m^2
[13]; given on days 1 and 5 in a 21-day cycle
  Maximal tolerated dose (MTD): 17.8 mg/m^2
[13]; phase 1 dose escalation
  Dose-limiting toxicities: fatigue, nausea, vomiting, thrombocytopenia (transient and grade 3) and neutropenia
[14]; [18]
  Decrease of romidepsin clearance: approximately 44%
  Decrease of romidepsin volume of distribution: ~52%
  Increase of mean romidepsin Cmax: ~60%
[14]; [19]
  Tmax: 2.98 h
  Vd: 162 L
  clearance: 193 mL/min
  half-life: 9.7 h
[14]; human, plasma, iv, 14 mg/m^2
  AUC(0-inf): 2230 ng·h/mL
  Cmax: 571 ng/mL

## CC(=O)N1CCN(c2ccc(OCC3COC(Cn4ccnc4)(c4ccc(Cl)cc4Cl)O3)cc2)CC1 (centres unmarked) [ketoconazole]
[2]; ketoconazole 400 mg daily days 4-8 with romidepsin 8 mg/m^2
  Increases in liver enzymes AST or ALT: not observed
[15]
  Increase of AUC of CYP3A substrates: ≥ 5 fold

Source: publication PMC5034805 (Journal of Clinical Pharmacology, 2015)
